In ChEMBL document CHEMBL1127804 (J Med Chem, 1994):

Tests used:
[1] = test system: SCC-25; assay: Tested for inhibitory concentration against human SCC25 cell line; type: functional, cell-based
Method in brief: (§1)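 SCC VII (murine) or SCC25 (human) squamous carcinoma cells were plated at 2×10^3/well in DME with 10% FBS for 24 h at 37 °C, 5% CO2. Drug was added at 10 concentrations from 0.1 nM to 3 μM for a further 72 h. Growth was read by sulforhodamine B protein stain at 530 nm.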

[2] = test system: MCF7; assay: Tested for inhibitory concentration against MCF-7 human breast carcinoma cell line; type: functional, cell-based
Method in brief: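 MCF-7 breast carcinoma cells were grown in replicate 24-well plates in α-MEM with 10% dialyzed FBS plus epithelial growth factor, hydrocortisone and insulin. Cells were exposed for 72 h at 37 °C under 6.5% CO2 and counted electronically with a Coulter counter. IC50 was estimated from semilog plots using averaged data from a single experiment on replicate plates.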

[3] = Ratio between Ki values of CCRF-CEM and CEM/MTX; type: functional
[4] = test system: CCRF-CEM; assay: Tested for inhibition of [14C]-DDATHF influx in CEM/MTX cells of human leukemic lymphoblasts; type: functional, cell-based
Method in brief: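 Influx of (6R)-[14C]DDATHF (2 μM) into CEM/MTX cells was measured. Before the assay, cells normally kept in 1 μM MTX were held out of MTX for 3–4 generations. Ki came from Dixon plots and is given as mean ± SE of two to seven separate experiments.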

[5] = target: T1, Dihydrofolate reductase (Homo sapiens, UniProt P00374); assay: Tested for inhibitory concentration against human dihydrofolate reductase(DHFR)
T1 sequence (P00374 whole entry): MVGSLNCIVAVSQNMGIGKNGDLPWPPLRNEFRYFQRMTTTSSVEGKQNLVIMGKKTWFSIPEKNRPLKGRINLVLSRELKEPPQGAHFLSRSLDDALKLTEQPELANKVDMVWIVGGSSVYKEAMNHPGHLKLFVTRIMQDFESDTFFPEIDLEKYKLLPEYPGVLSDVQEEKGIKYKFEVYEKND

[6] = test system: CCRF-CEM; assay: cells; settings: Homo sapiens
[7] = test system: SCC-7; assay: Tested for inhibitory concentration against SCC-VII murine squamous carcinoma cell line; type: functional, cell-based; settings: Mus musculus; method in brief: as §1
[8] = test system: CCRF-CEM; assay: Tested for inhibitory concentration of cell growth against CCRF-CEM cell lines of human leukemic lymphoblast
[9] = test system: CCRF-CEM; assay: Tested for the inhibition of [14C]-DDATHF influx in CCRF-CEM cells of human leukemic lymphoblast; type: functional, cell-based
Method in brief: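 Influx of (6R)-[14C]DDATHF (2 μM) into wild-type CCRF-CEM human leukemic lymphoblasts was measured with the inhibitor present. Ki was calculated from Dixon plots and reported as mean ± SE of two to seven separate experiments.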

[10] = test system: CCRF-CEM; assay: Tested in vitro for relative activity against CCRF-CEM human Leukemic lymphoblast by using TS as primary target; type: functional
[11] = test system: CCRF-CEM; assay: Tested in vitro for inhibitory concentration against CCRF-CEM human Leukemic lymphoblast by using TS as primary target; type: functional, cell-based
[12] = target: T1, Dihydrofolate reductase; assay: rested for inhibitory concentration against human dihydrofolate reductase(DHFR)

Nc1nc(N)c2nc(CNc3ccc(C(=O)NC(CCCNC(=O)c4ccccc4C(=O)O)C(=O)O)cc3)cnc2n1 (stereo not given)
IC50 [1]: 1 nM
IC50 [2]: 0.7 nM
Ratio [3]: 0.68
Ki [4]: 440 nM
IC50 [5]: 12.2 nM
IC50 [6]: 110 nM
IC50 [7]: 0.89 nM
IC50 [8]: 1.08 nM
Ki [9]: 650 nM

CN(Cc1ccc2[nH]c(C=O)nc(=O)c2c1)c1ccc(C(=O)NC(CCC(=O)O)C(=O)O)s1 (stereo not given)
Relative activity [10]: 23
IC50 [11]: 4.7 nM

Nc1nc(N)c2nc(CNc3c(Cl)cc(C(=O)NC(CCCNC(=O)c4ccccc4C(=O)O)C(=O)O)cc3Cl)cnc2n1 (stereo not given)
IC50 [1]: 2.5 nM
IC50 [5]: 10.2 nM
IC50 [7]: 1.6 nM

Nc1nc(N)c2nc(CNc3ccc(C(=O)NC(CCNC(=O)c4ccccc4C(=O)O)C(=O)O)cc3)cnc2n1 (stereo not given)
IC50 [1]: 12.9 nM
IC50 [2]: 6 nM
IC50 [5]: 11.6 nM
IC50 [7]: 19 nM

Nc1nc(N)c2nc(CNc3ccc(C(=O)NC(CCCCNC(=O)c4ccccc4C(=O)O)C(=O)O)cc3)cnc2n1 (stereo not given)
IC50 [1]: 17.9 nM
IC50 [12]: 11.4 nM
IC50 [2]: 2 nM
IC50 [7]: 4 nM

Nc1nc(N)c2nc(CNc3ccc(C(=O)N[C@@H](CCC(=O)O)C(=O)O)cc3)cnc2n1 [AMINOPTERIN]
IC50 [1]: 6.9 nM
IC50 [7]: 4 nM

Nc1nc(=O)c2nc(CNc3ccc(C(=O)N[C@@H](CCC(=O)O)C(=O)O)cc3)cnc2[nH]1 [FOLIC ACID]
Ratio [3]: 0.054
Ki [4]: 8950 nM
Ki [9]: 167000 nM

Nc1nc(=O)c2c([nH]1)NCC(CNc1ccc(C(=O)N[C@@H](CCC(=O)O)C(=O)O)cc1)N2C=O (stereo not given in full) [LEUCOVORIN]
Ki [4]: 740 nM

CN(Cc1cnc2nc(N)nc(N)c2n1)c1ccc(C(=O)N[C@@H](CCC(=O)O)C(=O)O)cc1 [METHOTREXATE]
Ki [4]: 9740 nM
IC50 [6]: 2550 nM
IC50 [7]: 5.8 nM
IC50 [8]: 10.5 nM
Ki [9]: 4480 nM

COc1cc(NCc2ccc3nc(N)nc(N)c3c2C)cc(OC)c1OC [TRIMETREXATE]
IC50 [1]: 8 nM
IC50 [7]: 6.3 nM
